Assay outcomes (PubChem BioAssay)
An excerpt weighted towards active compounds, which were near 1.8% of everything screened.
C8 TRAIL sens = viability loss with TRAIL in NB7+C8 cells, primary screen, TRAIL sensitizer project, cell-based, ATPlite luminescence. inhibition (viability loss, TRAIL sensitization), % at 10 µM. 1% of 360,000 active. AID 624354, 2012;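 active means compounds causing at least 50% loss of cell viability in the single-dose screen, relative to plate controls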
STAT1 blocker = STAT1 signaling inhibitors, primary screen, cell-based, HTS, luciferase reporter; NIH 3T3 STAT1-luciferase reporter, IFN-gamma, luminescence; inhibition, % at 5.5 µM; 0.35% of 200,000 active;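 active means inhibition above a set limit, the mean inhibition across all tested compounds plus 3 SD, cut at about 34% in these data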;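 further: 0% = IFN-gamma with DMSO and 100% = IFN-gamma with 300 µM nifuroxazide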
STAT3 inh = IL-6 driven STAT3 reporter inhibitors, primary screen, U3A cells, luciferase, luminescence, MLSCN library | AID 862, 2007 | inhibition, % at 5.5 µM | IL-6 STAT3-luciferase reporter; host cell line lacks STAT1 | 0.89% of 190,000 active;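 active means inhibition above the mean inhibition across all screened compounds plus 3 SD, cut at about 44% in these data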;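 further: 0% = DMSO only wells and 100% = 100 µM nifuroxazide control wells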
PPC-1+TRAIL kill = compounds killing PPC-1 cancer cells with TRAIL present, primary screen, TRAIL potentiator project, ATPLite luminescence, uHTS; PPC-1 cells + TRAIL, ATPLite viability luminescence; cell killing (% activity), % at 4 µM or 5 µM; AID 1443, 2008; 0.41% of 220,000 active;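 active means cell killing above 50% in the first pass at 4 µM, then a duplicate retest at 5 µM averaging 50% or more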;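 further: plate controls were cells with TRAIL plus DMSO for no effect and medium-only wells lacking cells for full effect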
STAT3 act-1 = IL-6 driven STAT3 reporter potentiators, primary screen, U3A cells, luciferase, luminescence, MLSCN library; IL-6 STAT3-luciferase reporter; 100% = signal with IL-6 EC80 alone; activation (% of control), % at 5.6 µM; 0.91% of 190,000 active; AID 871, 2007;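 active means activation above the screen-wide mean of compound activation plus 3 SD, cut at about 130% in these data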;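 further: 0% = background luminescence of wells with medium and substrate only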
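Assay system – human STAT1-deficient U3A cells with stable STAT3-luciferase reporter · Also added – IL-6 (33 ng/mL) · Schedule – compound 1 h, then IL-6 6 h at 37 °C · Technique – reporter luminescence signal · Evaluation – % activation versus median of IL-6-stimulated wells · Benchmarks – IL-6-only wells as 100% reference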
STAT3 act-2 = STAT3 reporter potentiators, retest of hits, confirmation, U3A cells, luciferase, luminescence; shares compounds with STAT3 act-1; IL-6 potentiation; U3A cells lack STAT1; 100 means same as IL-6 alone; potentiation (% of control), % at 5.7 µM; 64% of 1,200 active; AID 1267, 2008;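 active means percent activation of the STAT3 luciferase reporter above a set limit taken from the earlier primary screen, cut at about 130% in these data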;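 further: 0% = background signal of medium plus substrate and 100% = median of IL-6 with DMSO wells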
NFkB act 2 = NF-kB reporter activators in human cells, counter-screen for STAT3 activator project | shares compounds with STAT3 act-1 | NF-kappaB reporter activation | activation (% of control), % at 5.7 µM | 11% of 1,200 active; in the data active means activation above about 120%;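 further: reporter induced by TNF-alpha stimulation; 100% = median of stimulated DMSO wells and 0% = no signal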
STAT1 act = STAT1 reporter activators, IFN-gamma induced, counter-screen for STAT3 activator project, cell-based, NIH 3T3, luciferase luminescence. activation (% of control), % at 5.7 µM. NIH 3T3 STAT1-luciferase reporter. AID 1318, 2008. 13% of 1,200 active. shares compounds with STAT3 act-1;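 active means activation above the solvent-only control well mean plus 3 SD, set per screening run, cut at about 120% in these data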;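 further: 100% = IFN-gamma with DMSO median signal so 100% means no change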
The depositor's hits bear a star; / = no result given.

SMILES	C8 TRAIL sens	STAT1 blocker	STAT3 inh	PPC-1+TRAIL kill	STAT3 act-1	STAT3 act-2	NFkB act 2	STAT1 act
COc1cc(C2SCC(=O)N2c2nnc(C34CC5CC(CC(C5)C3)C4)s2)cc(OC)c1OC (stereo not given)	-10.7	0.5	-58.1	-11.9	165.1*	141.7*	108.0	110.7
Oc1ccccc1-c1nnc(SCCN2CCOCC2)n1Cc1ccccc1	18.4	0.6	-80.5	-5.2	167.8*	147.3*	106.4	104.9
Cc1cc2cc3c(cc2nc1SCC(=O)Nc1nc(C)c(C)s1)OCO3	22.4	8.3	-81.7	13.3	168.7*	133.0*	103.2	103.0
Cc1cc(N)n2ncc(-c3ccc(F)cc3)c2n1	7.3	-42.8	-14.7	22.5	116.6	/	/	/
NC(=O)Cn1c(=O)n(Cc2ccco2)c(=O)c2c3c(sc21)CCCCC3	-6.1	4.7	-54.7	13.3	147.1*	131.2	105.5	104.8
O=C(CS(=O)c1ccc(C(F)(F)F)cc1[N+](=O)[O-])Oc1ccccc1 (stereo not given)	-0.5	25.5	-50.9	-22.1	146.6*	129.1	101.4	72.3
NC(=O)C[C@H](N)c1cn([C@@H](CC(N)=O)C(=O)N2CCNCC2)nn1	-20.6	/	/	/	/	/	/	/
Cc1nc2c(oc3ccccc32)c(=O)o1	-8.6	-2.4	-87.7	13.0	173.6*	159.2*	116.3	107.0
CC(=O)Nc1ccc(S(=O)(=O)Nc2nc3ccccc3nc2N2CCc3ccccc3C2)cc1	5.9	-13.7	-48.1	26.8	137.1*	139.8*	105.7	119.2
CCN1CCN(c2ccc(S(=O)(=O)N3CCCCC3)cc2NC(=O)c2ccccc2)CC1	21.2	/	/	/	/	/	/	/
COC(=O)N/N=C(\C)c1ccco1	-5.5	-7.1	3.0	13.1	102.5	/	/	/
Cc1ccc(N(C)S(=O)(=O)c2csc(C(N)=O)c2)cc1C	6.4	/	/	/	/	/	/	/
Cn1nc(-c2ccc(Cl)cc2)c2cc(C(=O)NCCN3CCOCC3)sc21	6.6	11.7	-43.0	12.6	145.4*	152.0*	105.2	99.4
Oc1ccc(Cl)cc1CNCc1ccc(C(F)(F)F)cc1	2.8	/	/	/	/	/	/	/
CCC(NC(=S)NC1CCCCC1)c1ccc(C)cc1 (stereo not given)	4.1	/	/	/	/	/	/	/
Cc1noc(C)c1CSCC(=O)Nc1ccccc1N1CCCCC1	9.4	/	/	/	/	/	/	/
Cc1ccc(-n2c(N)c(-c3nc4ccccc4n3C)sc2=S)cc1	9.2	-2.4	-94.5	22.6	182.8*	176.4*	109.0	116.7
O=C1Cn2c(nc3ccccc32)N1c1cccc(C(F)(F)F)c1	1.7	2.5	-37.4	6.7	136.2*	114.7	106.2	111.1
Cc1cc(C)nc(SC2CCCCC2O)n1 (stereo not given)	-26.3	4.7	-41.4	23.3	135.8*	112.3	96.9	99.0
COc1ccc(C(=O)O)cc1S(=O)(=O)Nc1ccc(Oc2ccccc2)cc1	-1.8	/	/	/	/	/	/	/
Cc1cccnc1Sc1c([N+](=O)[O-])ncn1C	-4.0	-8.1	-2.9	10.5	102.7	/	/	/
O=C(NC(c1ccc(Cl)cc1)c1ccsc1)C1CCN(Cc2cccc(Cl)c2)CC1 (stereo not given)	27.8	/	/	/	/	/	/	/
CCCCn1c2ccccc2c2nnc(SCC(=O)NC3=NN=C(c4ccccc4)CS3)nc21	/	2.4	-50.0	15.3	136.4*	107.4	110.5	117.7
Cc1ccc(S(=O)(=O)N2CCCCC2)cc1C(=O)Nc1ccc2cn[nH]c2c1	-10.7	14.7	-48.7	8.9	150.7*	134.9*	100.6	93.8
COC(=O)c1c(NC(=O)CN2CCN(c3ccccc3OC)CC2)c2cc(C)ccc2n1C	-6.7	-1.7	-42.0	10.3	142.7*	134.9*	107.4	100.4
SMILES	C8 TRAIL sens	STAT1 blocker	STAT3 inh	PPC-1+TRAIL kill	STAT3 act-1	STAT3 act-2	NFkB act 2	STAT1 act
O=C(O)c1ccc(CSc2nnc(-c3ccccc3Br)o2)cc1	7.6	/	/	/	/	/	/	/
CC(=O)Nc1ccc(NC(=O)c2cc(S(=O)(=O)N3CCCCC3)ccc2C)cc1	10.4	/	/	/	/	/	/	/
CCCCCn1c2c(c(=N)c3ccccc31)CCC2	0.5	/	/	-0.6	/	/	/	/
Cn1c(O)c(N=NC(=O)c2cc(-c3cccs3)nc3ccccc23)c2ccccc21	48.3	-0.1	1.3	23.7	99.6	/	/	/
Cn1c(-c2ccccc2)cc(=O)cc1-c1ccccc1	5.2	/	/	/	/	/	/	/
Cc1ccc(C(=O)Nc2ccc(CC(=O)O)cc2)o1	9.4	1.7	9.6	12.6	95.6	/	/	/
O=C(NCCCN1CCOCC1)c1ccc(Cl)s1	-15.9	-3.2	6.1	13.8	99.6	/	/	/
O=C(O)c1[nH]c2ccccc2c1NS(=O)(=O)Cc1ccccc1	-13.6	-0.9	-56.6	18.7	154.6*	165.1*	102.6	93.9
Nc1nc(-c2ccccc2)nc2nonc12	-18.8	/	/	/	/	/	/	/
COc1ccc([C@@H](OC)[C@@]2(Cc3ccc(O)cc3)N=C(N)N(C)C2=O)cc1	-11.2	/	/	/	/	/	/	/
COC(=O)C1=C(c2ccc(OC)cc2)OC(=O)C1(C)C	-0.5	/	/	/	/	/	/	/
CC1=NN(c2ccccc2)C(=O)C1N=Nc1ccc(C)cc1 (stereo not given)	/	-13.1	-24.9	-4.5	136.4*	121.3	106.3	107.8
COc1cccc2nc3c(C(=O)NCCN(C)C)cccc3cc12	7.9	/	/	/	/	/	/	/
O=C(O)CCCC(=O)Nc1ccc(OCc2nc3ccccc3s2)cc1	1.5	-17.5	-36.5	11.7	136.2*	126.3	104.3	119.2
CC1=C(CC(=O)c2ccccc2)C(=O)c2ccccc2C1=O	38.6	-18.6	-33.3	31.1	138.0*	143.0*	103.6	111.6
Cc1ccc(S(=O)(=O)N2[C@@H](c3ccccc3F)C(C(=O)O)=CC[C@H]2c2ccc(Cl)c(Cl)c2)cc1	-7.5	/	/	/	/	/	/	/
COc1ccc2sc(-c3ccc(SC)cc3)c(-c3ccc(O)cc3)c2c1	5.8	/	/	/	/	/	/	/
